Experimental data pooled from the literature.
Protocols differ between the studies behind these lines.
Read-out: cell growth or viability

Structure (SMILES) | cell line | assay | conditions | IC50
CCNCCCn1c2c(c3cc(OC)c(OC)cc3c1=O)C(=O)c1cc3c(nc1-2)OCO3 | TC-32 | MTS | 72 h | 53 nM
C/C(=N\NC(=O)c1cccc(S(=O)(=O)N2CCN(C)CC2)c1)c1cc(Cl)ccc1O | TC-32 | resazurin | – | 3300 nM
COc1nc(NCc2cn(-c3ccc(NC(=O)c4ccc(F)cc4)cc3)nn2)nc(OC)n1 | Caco-2 | MTT | 72 h | 550 nM
COc1cccc2c1C(=O)c1c(O)c3c(c(O)c1C2=O)C[C@@](O)(C(=O)CO)C[C@@H]3O[C@H]1C[C@H](N)[C@H](O)[C@H](C)O1 | NCI-H1650 | MTT | 72 h | 120 nM
C=C(F)C(=O)N1CCN(c2nc(OC[C@@H]3CCCN3C)nc3c2CCN(c2cccc4cccc(Cl)c24)C3)C[C@@H]1CC#N | HCC44 | ATP luminescence | 3D culture | 3.82 nM
CC1(C)CCC(CN2CCN(c3ccc(C(=O)NS(=O)(=O)c4ccc(NCC5CCOCC5)c([N+](=O)[O-])c4)c(Oc4cnc5[nH]ccc5c4)c3)CC2)=C(c2ccc(Cl)cc2)C1 | SU-DHL-4 | ATP luminescence | 48 h | 25 nM
COc1nc(NCc2cn(-c3ccc(NC(=O)c4ccc(Cl)cc4)cc3)nn2)nc(OC)n1 | Caco-2 | MTT | 72 h | 620 nM
C=CC(=O)N1CCN(c2nc(=O)n(-c3c(C)ccnc3C(C)C)c3nc(-c4c(O)cccc4F)c(F)cc23)[C@@H](C)C1 | HCC44 | ATP luminescence | – | > 10000 nM
COc1nc(NCc2cn(-c3ccc(NC(=O)c4ccccc4)cc3)nn2)nc(OC)n1 | Caco-2 | MTT | 72 h | 766 nM
Nc1n[nH]c2nc(-c3cccc(O)c3)cc(-c3cc4cc(Cl)ccc4nc3N3CCOCC3)c12 | Caco-2 | MTT | 72 h | 191 nM
COc1cc2c3c(n(CCCn4ccnc4)c(=O)c2cc1OC)-c1nc2c(cc1C3=O)OCO2 | TC-32 | MTS | 72 h | 127 nM
CCCOc1nc(-c2cccc(O)c2)cc(-c2cc3cc(Cl)ccc3nc2N2CCOCC2)c1C#N | Caco-2 | MTT | 72 h | 355 nM
COc1nc(NCc2cn(-c3ccc(C(=O)Nc4ccc(C)cc4)cc3)nn2)nc(OC)n1 | Caco-2 | MTT | 72 h | 514 nM
CCCOc1nc(-c2cccc(O)c2)cc(-c2cc3cc(OC)ccc3nc2N2CCOCC2)c1C#N | Caco-2 | MTT | 72 h | 42.2 nM
COc1nc(NCc2cn(-c3ccc(C(=O)Nc4ccc(Cl)cc4)cc3)nn2)nc(OC)n1 | Caco-2 | MTT | 72 h | 543 nM
